The source of these data is ChEMBL document CHEMBL1153346, “Structure-activity study of pentamidine analogues as antiprotozoal agents” (J Med Chem, 2009).

Series [1] is described as follows: Selectivity index, ratio of IC50 for rat L6 cells to IC50 for chloroquine-resistant Plasmodium falciparum K1. The class given is toxicity, cell-based. The conditions noted are these: read-out: Ratio IC50. Put shortly: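 Ratio of L6 IC50 to K1 IC50. L6 cells: Alamar blue assay after 70 h, 37 °C. K1: [3H]-hypoxanthine incorporation in infected red cells over 48 + 24 h at 37 °C under low O2. IC50s from sigmoidal curves, two independent runs in duplicate.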

Series [2] has as its system L6. Kind of series: Cytotoxicity against rat L6 cells after 70 hrs by alamar blue assay. The class given is cell-based. The conditions noted are these: L6, 70 h. The procedure, abridged:
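L6 rat myoblasts, 4000 per well, in RPMI 1640 with 2 mM L-glutamine, HEPES, NaHCO₃ and 10% FBS. Exposed to serial dilutions (DMSO ≤1%) for 70 h at 37 °C in humidified 5% CO₂. Resazurin then added for 2-3 h; fluorescence read at ex 536/em 588 nm. IC50 from sigmoidal curves; two independent runs in duplicate.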
(The colour change of resazurin is a common sign of viable cells or microbes.)

Series [3] has as its system Trypanosoma brucei rhodesiense. Kind of series: Antitrypanosomal activity against Trypanosoma brucei rhodesiense STIB900 trypomastigotes infected in NMRI mouse assessed as survival and aparasitemic condition at 5 mg/kg, ip administered from day 3 to day 6 postinfection measured after 60 days postinfection. It counts as functional, organism-based. Details: dose 5 mg/kg. The procedure, abridged: (§1)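 STIB900 acute mouse model with 4 mice per group. Compound in DMSO diluted with water to a final 10% DMSO, given intraperitoneally once daily for four days. An infected, untreated control group was included. Tail blood checked for parasitemia until day 60. Mice alive and aparasitemic at day 60 counted as cured; deaths recorded for mean survival time.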

Series [4] deals with Trypanosoma brucei rhodesiense. Kind of series: Antiprotozoal activity against Trypanosoma brucei rhodesiense STIB900 trypomastigotes after 70 hrs by alamar blue assay. It counts as functional, organism-based. Put shortly:
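Bloodstream forms, 2000 per well, in MEM with Earle's salts plus 0.2 mM 2-mercaptoethanol, 1 mM pyruvate, 0.5 mM hypoxanthine and 15% heat-inactivated horse serum. Exposed to serial dilutions (DMSO ≤1%) for 70 h at 37 °C in 5% CO₂. Resazurin then added for a further 2-6 h. IC50 from sigmoidal curves; two independent runs in duplicate.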

In series [5] the test system is Trypanosoma brucei rhodesiense. Kind of series: Antitrypanosomal activity against Trypanosoma brucei rhodesiense STIB900 trypomastigotes infected in NMRI mouse assessed as mouse survival at 5 mg/kg, ip administered from day 3 to day 6 postinfection. The class given is functional. The conditions noted are these: route intraperitoneal. The procedure, abridged:
(§2)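 STIB900 acute mouse model. Dosing was intraperitoneal, daily for four days, in DMSO diluted with water to 10% final DMSO. An infected untreated control group was kept. Tail blood was checked for parasitemia to day 60, and deaths were recorded to give mean survival days. Mice surviving and aparasitemic at day 60 counted as cured.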

The subject of series [6] is Plasmodium falciparum. Kind of series: Antiprotozoal activity after 48 hrs against chloroquine-resistant Plasmodium falciparum K1 infected erythrocytes by [3H]hypoxanthine uptake. The class given is functional, organism-based. Put shortly: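 Erythrocytic stages in infected human red cells (hematocrit 1.25%, parasitemia 0.3%) in supplemented RPMI 1640 with Albumax II. Serial dilutions incubated at 37 °C in 93% N2/4% CO2/3% O2. [3H]-hypoxanthine (0.5 µCi/well) added at 48 h, then 24 h more. Incorporation counted by scintillation. IC50 from sigmoidal curves; two independent runs in duplicate.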

Series [7] is described as follows: Selectivity index, ratio of IC50 for rat L6 cells to IC50 for Leishmania donovani MHOM/SD/62/1S-CL2D axenic amastigotes. The conditions noted are these: read-out: Ratio IC50. It counts as toxicity, cell-based. The procedure, abridged:
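Amastigotes: 6 × 10⁴ parasites/well with 2-fold dilutions, 72 h at 37 °C in 5% CO2. Growth read by tetrazolium CellTiter absorbance at 490 nm; IC50 from a four-parameter dose-response fit.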

Series [8] in a line: Selectivity index, ratio of IC50 for rat L6 cells to IC50 for Trypanosoma brucei rhodesiense STIB900 trypomastigotes. The conditions noted are these: read-out: Ratio IC50. The class given is toxicity, cell-based. The procedure, abridged:
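Ratio of L6 IC50 to STIB900 IC50. L6 cells: 4000/well in RPMI 1640 with 10% FBS, 70 h at 37 °C. Bloodstream forms: 2000/well in supplemented MEM with 15% horse serum, 70 h at 37 °C. Both read by Alamar blue fluorescence; IC50s from sigmoidal curves, two independent runs in duplicate.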

Series [9] relates to Leishmania donovani. Kind of series: Antiprotozoal activity against Leishmania donovani MHOM/SD/62/1S-CL2D axenic amastigotes after 72 hrs. It counts as functional, organism-based. Put shortly: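 L. donovani axenic amastigotes, adapted from promastigotes and grown in amastigote medium at 37 °C. 6 × 10⁴ parasites per well with 2-fold compound dilutions (DMSO ≤1%), incubated 72 h at 37 °C in humidified 5% CO₂. Growth read by tetrazolium (CellTiter) absorbance at 490 nm. IC50 from a four-parameter dose-response fit. Average of duplicate determinations.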

Series [10] has as its system Trypanosoma brucei rhodesiense. Kind of series: Antitrypanosomal activity against Trypanosoma brucei rhodesiense STIB900 trypomastigotes infected in NMRI mouse assessed as mouse survival at 20 mg/kg, ip administered from day 3 to day 6 postinfection. The class given is functional. The conditions noted are these: route intraperitoneal. The procedure, abridged: as §2

Series [11] has as its system Trypanosoma brucei rhodesiense. Kind of series: Antitrypanosomal activity against Trypanosoma brucei rhodesiense STIB900 trypomastigotes infected in NMRI mouse assessed as survival and aparasitemic condition at 20 mg/kg, ip administered from day 3 to day 6 postinfection measured after 60 days postinfection. The class given is functional, organism-based. Details: dose 20 mg/kg. Put shortly: as §1

In series [12] the test system is Trypanosoma brucei rhodesiense. Kind of series: Antitrypanosomal activity against Trypanosoma brucei rhodesiense STIB900 trypomastigotes infected in NMRI mouse assessed as mouse survival at 10 mg/kg, ip administered from day 3 to day 6 postinfection. The conditions noted are these: route intraperitoneal. The class given is functional. Put shortly: as §2

Each structure is given as a SMILES string. Active and inactive are the calls of the source. No cut-off for these calls is given here. A value given as a limit tells only on which side of the number the result lay.

For `Cl.Cl.N=C(N)c1ccc(SCCCCCSc2ccc(C(=N)N)cc2)cc1`, the selectivity ratio is 411 in series [1], 6 in series [7] and 1560 in series [8]. In addition, the IC50 – broadly, the concentration that inhibits the measured activity by half – in series [2] turned out to be 7800 nM; in series [4] it was 5 nM; in series [6] it was 19 nM; in series [9], 1270 nM. The result in series [3] was inactive. For the same compound, in series [5], the Survival was 32.3 days.

Take `COc1cc(C(=N)N)ccc1OCCCCCOc1ccc(C(=N)N)cc1OC.Cl.Cl`: the values for the selectivity ratio in series [1], in series [7] and in series [8] were 7710, 7 and 16200, respectively. The IC50 is 162000 nM in series [2], 10 nM in series [4], 21 nM in [6] and 24000 nM in series [9]. For the same compound, the outcome in series [3] was inactive. Besides, the Survival in [5] came to 26 days.

For the compound `Cl.Cl.N=C(N)c1ccc(OCCCCCOc2ccc(C(=N)N)cc2C(N)=O)c(C(N)=O)c1`, the selectivity ratio in [1] is over 4420; in [8], over 3730. Further, the IC50 was over 168000 nM in series [2], 45 nM in [4], 38 nM in series [6] and over 50000 nM in [9]. Moreover, the Survival in series [10] turned out to be 26.5 days. Also, the result in [11] was inactive.

Consider `Cl.Cl.N=C(Nc1ccc(OCCCCCOc2ccc(NC(=N)c3ccccc3)cc2)cc1)c1ccccc1`, for which the selectivity ratio in series [1] was 15; in series [7] it was under 1; in series [8], 21. The IC50 in series [2] was 3100 nM; in series [4] it was 147 nM; in series [6], 201 nM; in series [9], over 100000 nM. In [10], the Survival was found to be 7 days. Further, the result in series [11] was inactive.

Consider `Cl.Cl.Cl.Cl.N=C(N)c1ccc(OCCCCCOc2ccc(C(=N)N)cc2Cl)c(Cl)c1`, for which the selectivity ratio in series [1] amounted to 431; in series [7] it was 8; in series [8], 255. In addition, the IC50 in series [2] was 11200 nM; in series [4], 44 nM; in series [6], 26 nM; in [9], 1450 nM. Moreover, the Survival in series [10] is over 29.5 days. Further, the result in series [11] was inactive.

On to `COc1cc(C2=NCCN2)ccc1OCCCOc1ccc(C2=NCCN2)cc1OC.Cl.Cl`, for which the selectivity ratio in series [1] was 1910; in [7] it was 3; in series [8], 1170. In addition, the IC50 in [2] worked out at 105000 nM; in series [4] it was 90 nM; in series [6], 55 nM; in [9], 34600 nM. For the same compound, the Survival was over 32.8 days in [12] and over 60 days in series [10].

On to `Cl.Cl.N=C(N)c1ccc(OCCCOc2ccc(C(=N)N)cc2Br)c(Br)c1`, for which the selectivity ratio in [1] stood at 400; in [7], 5; in series [8], 337. The IC50 was 6400 nM in [2], 19 nM in series [4], 16 nM in series [6] and 1170 nM in series [9]. For the same compound, the result in series [3] was inactive. In addition, the Survival in series [5] worked out at 13 days.

On to `Cl.Cl.N=C(N)c1cccc(OCCCCCOc2cccc(C(=N)N)c2)c1`, for which the selectivity ratio in series [1] was found to be 968; in series [7], 6; in series [8] it was 283. The IC50 in series [2] amounted to 18400 nM; in series [4], 65 nM; in [6] it was 19 nM; in [9], 3190 nM. For the same compound, in series [10], the Survival stood at 18.5 days. In addition, in [11], the result was inactive.

Consider `Cl.Cl.N=C(N)c1ccc(OCCCOc2ccc(C(=N)N)cc2)cc1`, for which the selectivity ratio amounted to 1470 in [1], 6 in series [7] and 1260 in series [8]. Also, the IC50 worked out at 8800 nM in series [2], 7 nM in [4], 6 nM in series [6] and 1500 nM in [9]. Further, the Survival in [10] was 34 days. Moreover, the outcome in [11] was inactive.

Turning to `CNC(=N)c1ccc(OCCCCCOc2ccc(C(=N)NC)cc2)cc1.Cl.Cl`, the selectivity ratio in series [1] came out at 38000; in [7] it was 32; in series [8], 6330. Further, the IC50 in series [2] amounted to 152000 nM; in [4], 24 nM; in series [6], 4 nM; in series [9], 4690 nM. The Survival was over 41 days in [5] and over 60 days in [10]. For the same compound, the outcome in series [11] was Active.

Turning to `Cl.Cl.N=C(N)c1ccc(OCCCCOc2ccc(C(=N)N)cc2)cc1`, the selectivity ratio in [1] was found to be 224; in [8] it was 470. Also, the IC50 in series [2] stood at 4700 nM; in series [4], 10 nM; in series [6], 21 nM. Moreover, in [10], the Survival worked out at 24.8 days. Moreover, the result in series [11] was inactive.

Regarding `Cl.Cl.c1cc(C2=NCCN2)ccc1NCCCCCNc1ccc(C2=NCCN2)cc1`, the selectivity ratio came out at 34500 in series [1], 136 in series [7] and 34500 in [8]. Also, the IC50 is 34500 nM in series [2], 1 nM in [4], 1 nM in [6] and 254 nM in [9]. Also, the result in series [3] was Active. In [5], the Survival was over 60 days.

In the case of `COc1cc(C(=N)N)ccc1OCCCOc1ccc(C(=N)N)cc1OC.Cl.Cl`, the selectivity ratio is 1840 in series [1], 17 in series [7] and 4960 in series [8]. Also, the IC50 in [2] is 114000 nM; in [4], 23 nM; in series [6], 62 nM; in [9], 6890 nM. The Survival in [5] was over 52.8 days; in series [10] it was over 60 days. The outcome in series [11] was Active.

`Cl.Cl.Cl.Cl.N=C(N)c1ccc(OCCCOc2ccc(C(=N)N)cc2Cl)c(Cl)c1`: the values for the selectivity ratio in series [1], in [7] and in series [8] were 1300, 16 and 6200, respectively. Also, the IC50 in series [2] came to 24800 nM; in series [4], 4 nM; in series [6], 19 nM; in [9], 1560 nM. Also, the result in [3] was Active. The Survival in series [5] was over 60 days.

Turning to `CC(C)NC(=N)c1ccc(NCCCCCNc2ccc(C(=N)NC(C)C)cc2)cc1.Cl`, the results for the selectivity ratio in series [1], in [7] and in series [8] were 62500, 22 and 2500, respectively. The IC50 is 125000 nM in [2], 50 nM in series [4], 2 nM in series [6] and 5750 nM in series [9]. For the same compound, in [3], the outcome was inactive. In [5], the Survival was found to be 18 days.

Turning to `Cl.c1cc(C2=NCCN2)ccc1OCCCCCOc1ccc(C2=NCCN2)cc1`, the figures for the selectivity ratio in series [1], in series [7] and in [8] were over 59300, over 64 and over 3360, respectively. In addition, the IC50 in [2] is over 178000 nM; in series [4], 53 nM; in series [6], 3 nM; in series [9] it was 2770 nM. The Survival in series [10] was over 39 days. In series [11], the outcome was inactive.
